Reference: ChEMBL document CHEMBL4033782, “Structural Modification of Natural Product Tanshinone I Leading to Discovery of Novel Nitrogen-Enriched Derivatives with Enhanced Anticancer Profile and Improved Drug-like Properties” (J Med Chem, 2018)
Active and inactive are the calls of the source. No cut-off for these calls is given here.

How the values were obtained:
Liver [1] = assay: Intrinsic clearance in human liver microsomes assessed as per mg protein up to 60 mins by LC-MS/MS analysis; assay type: ADME, microsome; settings: 1 h
Outline: (§1)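 Compound at 0.1 μM final (0.01% DMSO, 0.005% BSA) incubated at 37 °C with human, rat or mouse liver microsomes (0.33 mg/mL protein) in 0.1 M Tris/HCl pH 7.4, with 5 mM MgCl2 and 1 mM NADPH. Samples taken at 0, 7, 17, 30 and 60 min, quenched by methanol precipitation, centrifuged, and parent measured by LC-MS/MS. T1/2 and Clint derived.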

[2] = Half life in Sprague-Dawley rat at 3.90 mg/kg, po by LC-ESI-MS/MS analysis; assay type: ADME, organism-based; settings: in vivo, 3.9 mg/kg
Liver [3] = assay: Intrinsic clearance in mouse liver microsomes assessed per mg protein up to 60 mins by LC-MS/MS analysis; assay type: ADME, microsome; settings: 1 h; outline: as §1
HCT-116 [4] = assay: Induction of apoptosis in human HCT116 cells pretreated with Z-VAD-FMK pan-caspase inhibitor for 1 hr assessed as cleavage of PARP at 2 uM after 48 hrs by Western blot analysis; assay type: functional, cell-based
Outline: (§2)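 HCT116 cells, with or without a 1 h pretreatment with 20 μM Z-VAD-FMK, exposed for 48 h. Lysed on ice in Hepes/NaCl/Triton X-100 buffer with protease/phosphatase inhibitors and clarified at 12,000×g. Equal protein run by SDS-PAGE, blotted to nitrocellulose, probed overnight at 4 °C for PARP, caspase 3, caspase 7 and β-actin. HRP secondaries, ECL detection.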

HCT-116 [5] = assay: Induction of apoptosis in human HCT116 cells assessed as late apoptotic cells at 2 uM after 48 hrs by Annexin V-FITC/propidium iodide staining-based FACS analysis (reference value: 5.74%); assay type: functional
HCT-116 [6] = assay: Induction of apoptosis in human HCT116 cells pretreated with Z-VAD-FMK pan-caspase inhibitor for 1 hr assessed as late apoptotic cells at 2 uM after 48 hrs by Annexin V-FITC/propidium iodide staining-based FACS analysis (reference value: 3.15%); assay type: functional; set-up: scale not given: the % may be the effect or the level left
HCT-116 [7] = assay: Induction of apoptosis in human HCT116 cells assessed as activation of caspase 3/7 at 1.0 to 4.0 uM after 24 hrs by Caspase-Glo 3/7 assay
[8] = Antiproliferative activity against human KB/VCR cells after 72 hrs by sulforhodamine B assay; assay type: functional, cell-based
Outline: (§3)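 Cells grown in ATCC-specified medium with 10% heat-inactivated FBS, penicillin/streptomycin and 10 mM Hepes, at 37 °C under 5% CO2. Seeded, cultured overnight, then exposed to gradient concentrations for 72 h. Growth read by SRB staining; inhibition % = [1−(A450 treated/A450 control)]×100. IC50 obtained by the Logit method from independent experiments.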

HCT-116 [9] = assay: Induction of apoptosis in human HCT116 cells assessed as activation of caspase 3/7 at 2 uM after 48 hrs by Western blot analysis; assay type: functional, cell-based; outline: as §2
HCT-116 [10] = assay: Induction of apoptosis in human HCT116 cells pretreated with Z-VAD-FMK pan-caspase inhibitor for 1 hr assessed as activation of caspase 3/7 at 2 uM after 48 hrs by Western blot analysis; assay type: functional, cell-based; outline: as §2
Liver [11] = assay: Intrinsic clearance in rat liver microsomes assessed per mg protein up to 60 mins by LC-MS/MS analysis; assay type: ADME, microsome; settings: 1 h
Outline: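 Liver microsomes (0.33 mg/mL protein) in 0.1 M Tris/HCl pH 7.4 with 5 mM MgCl2, 1 mM NADPH, compound at 0.1 μM final (0.01% DMSO, 0.005% BSA), 37 °C; samples at 0, 7, 17, 30, 60 min quenched in methanol, centrifuged, LC-MS/MS; T1/2 and Clint per g protein derived.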

[12] = Aqueous solubility of the compound by HPLC method; assay type: physicochemical; settings: buffer
Outline: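 Solubility determined by an HPLC method, with one-point calibration against standards of known concentration. Mean ± SD of at least three independent experiments.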

[13] = Half life in rat liver microsomes at 0.1 uM up to 60 mins by LC-MS/MS analysis; assay type: ADME, microsome; outline: as §1
HCT-116 [14] = assay: Induction of apoptosis in human HCT116 cells assessed as early apoptotic cells at 2 uM after 48 hrs by Annexin V-FITC/propidium iodide staining-based FACS analysis (reference value: 2.35%); assay type: functional
[15] = Half life in human liver microsomes at 0.1 uM up to 60 mins by LC-MS/MS analysis; assay type: ADME, microsome; outline: as §1
HCT-116 [16] = assay: Induction of apoptosis in human HCT116 cells pretreated with Z-VAD-FMK pan-caspase inhibitor for 1 hr assessed as early apoptotic cells at 2 uM after 48 hrs by Annexin V-FITC/propidium iodide staining-based FACS analysis (reference value: 1.34%); assay type: functional; set-up: scale not given: the % may be the effect or the level left
Liver [17] = assay: Half life in mouse liver microsomes at 0.1 uM up to 60 mins by LC-MS/MS analysis; assay type: ADME, microsome; settings: microsomes, 1 h, 0.1 µM; outline: as §1
HCT-116 [18] = assay: Induction of apoptosis in human HCT116 cells assessed as cleavage of PARP at 2 uM after 48 hrs by Western blot analysis; assay type: functional, cell-based; outline: as §2
[19] = Oral bioavailability in Sprague-Dawley rat at 3.90 mg/kg by LC-ESI-MS/MS analysis; assay type: ADME, organism-based; settings: in vivo, 3.9 mg/kg
KB = assay: Antiproliferative activity against human KB cells after 72 hrs by sulforhodamine B assay; assay type: functional, cell-based; outline: as §3

intrinsic clearance (Liver [1]): 325 mL/min/g | half-life [2]: 10.2 min | intrinsic clearance (Liver [3]): Nd(Unstable) | intrinsic clearance (Liver [11]): 836 mL/min/g | solubility [12]: < 0.1 µg/mL | half-life at 0.1 µM [13]: 2.51 min | half-life at 0.1 µM [15]: 6.45 min | t1/2 (Liver [17]): Nd(Unstable) | bioavailability [19]: 0% | IC50 (KB): 5.87 µM
Compound: Cc1coc2c1C(=O)C(=O)c1c-2ccc2c(C)cccc12 [TANSHINONE I]
Activity (HCT-116 [4]): inactive | Activity (HCT-116 [5]): 5.46% | Activity (HCT-116 [6]): 7.11% | Activity (HCT-116 [7]): inactive | IC50 [8]: 4.4 µM | Activity (HCT-116 [9]): inactive | Activity (HCT-116 [10]): inactive | Activity (HCT-116 [14]): 3.81% | Activity (HCT-116 [16]): 4.24% | Activity (HCT-116 [18]): inactive
